According to PMC5767168 (The Biochemical journal, 2011):

Legend:
[1] = system: rat primary hippocampal neurons; assay: Dendritic spine morphology, DiI staining; assay type: cell-based; conditions: for induction of dendritic varicosities: 3 μM peptide, 72 h
[2] = Electron microscopy of fibril formation in DMEM; assay type: physicochemical; conditions: 10 μM peptide, 37°C
Method in brief: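 Peptide was dissolved in 60 mM NaOH, diluted into cell culture medium and sonicated 1 min. It was then incubated at 10 μM in DMEM without serum or cells at 37°C. Morphology was examined by electron microscopy periodically over several days, including 24 and 48 h.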

[3] = CD spectroscopy of conformational transition in phosphate buffer; assay type: physicochemical; conditions: 10 μM peptide, 10 mM sodium phosphate pH 7.4, 25°C; for kinetics of conformational transition by CD, in words: agitation 200 rev./min; for appearance of the solution at 48–72 h of incubation: agitation
Method in brief: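 HFIP-treated peptide films were dissolved in 60 mM NaOH, diluted with water, sonicated 1 min, then diluted with 20 mM sodium phosphate (pH 7.4) to 10 μM. Samples were incubated at 25°C with orbital agitation at 200 rev./min. CD spectra (190–260 nm, 1-mm path) were taken every 2 h for 12 h, then at 24, 48 and 72 h, and background-subtracted. Three independent experiments were run.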

[4] = Electron microscopy of fibril formation in phosphate buffer; assay type: physicochemical; conditions: sodium phosphate pH 7.4, 25°C, 96 h
Method in brief: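 HFIP-treated peptide was dissolved in 60 mM NaOH, sonicated and diluted in sodium phosphate (pH 7.4). It was incubated at 25°C with orbital agitation at 200 rev./min. Aliquots were applied to glow-discharged carbon-coated Formvar grids for 20 min, fixed in 2.5% glutaraldehyde for 4 min, stained with 1% uranyl acetate for 3 min, air-dried and imaged by TEM. Three independent experiments were run.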

[5] = CD spectroscopy of conformational transition in DMEM; assay type: physicochemical; conditions: 10 μM peptide, 37°C
Method in brief: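 Peptide was dissolved in 60 mM NaOH, diluted into cell culture medium and sonicated 1 min. It was then incubated at 10 μM in DMEM without serum or cells at 37°C. Conformation was followed by CD periodically over several days.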

Row | Substance | induction of dendritic varicosities [1] | time by which the fibrillation process appeared complete (electron microscopy) [2] [h] | kinetics of conformational transition by CD, in words [3] | appearance of the solution at 48–72 h of incubation [3] | further results
1 | Aβ42: Aβ (amyloid β-protein) comprising 42 amino acids, wild-type | abundant varicosities | ≤ 24 |  |  | effect at 10 μM in the dendritic spine assay ([1]; 10 μM peptide, initial experiments): overt cell death
2 | [Met(O2)^35]Aβ42 [Aβ42-sulfone] | abundant varicosities | ≤ 24 | behaved similarly to WT Aβ42 |  | 
3 | [Met(O)^35]-Aβ42 [Aβ42-sulfoxide] | little induction of varicosities |  | did not change during the first 24 h |  | 
4 | [Met(O)^35]Aβ40 [Aβ40-sulfoxide] |  |  |  | free of particulate material or precipitates | abundance of fibrils by electron microscopy [4]: scarce relative to those of WT Aβ40 or Aβ40-sulfone; kinetics of conformational transition by CD in medium, in words [5]: somewhat slower
5 | [Met(O2)^35]Aβ40 [Aβ40-sulfone] |  |  |  | free of particulate material or precipitates | 
